From ChEMBL document CHEMBL1125498, “N-methylated analogs of Ac[Nle28,31]CCK(26-33): synthesis, activity, and receptor selectivity” (J Med Chem, 1992)
Where a SMILES comes first, the peptide text is derived from it. [ ]: non-standard residue; d: D form. sY = N[C@@H](Cc1ccc(OS(=O)(=O)O)cc1)C(=O)O; Nle = CCCC[C@H](N)C(=O)O

Experiments:
[1] = biological target: T1, Cholecystokinin receptor type A (Cavia porcellus, UniProt Q63931); assay: In vitro smooth muscle contraction activity in guinea pig gall bladder cholecystokinin type A receptor; format: functional, tissue-based
T1 sequence (Q63931 whole entry): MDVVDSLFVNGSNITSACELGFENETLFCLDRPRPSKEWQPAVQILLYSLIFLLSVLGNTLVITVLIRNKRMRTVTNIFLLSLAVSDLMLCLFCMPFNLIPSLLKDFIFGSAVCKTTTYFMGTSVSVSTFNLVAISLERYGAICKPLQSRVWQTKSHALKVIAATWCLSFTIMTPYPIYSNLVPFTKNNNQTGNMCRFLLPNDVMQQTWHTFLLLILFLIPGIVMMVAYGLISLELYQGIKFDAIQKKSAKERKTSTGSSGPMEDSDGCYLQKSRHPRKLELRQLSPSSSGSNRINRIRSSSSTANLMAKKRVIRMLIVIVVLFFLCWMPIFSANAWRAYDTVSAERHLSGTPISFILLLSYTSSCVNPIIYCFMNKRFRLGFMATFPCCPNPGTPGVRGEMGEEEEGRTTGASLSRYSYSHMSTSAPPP
Procedure, shortened: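 Isolated guinea pig tissue strips, equilibrated 90 min with periodic tension readjustment and bath changes. Isometric force recorded. Cumulative-free concentration-response curves from increasing peptide concentrations, strips washed three times with 5–15-min intervals between doses. Carbachol test dose (100 nM) measured before, during and after as control. EC50 from curves; points in duplicate, mean ± SEM of at least three experiments.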

Cavia porcellus [2] = species on record: Cavia porcellus; assay: Relative Potency(RP %) (EC50) was calculated by using smooth muscle contraction assay in guinea pig stomach with relative to Ac[Nle28,31]CCK(26-33)(EC50); format: functional, Muscle tissue
Procedure, shortened: (§1)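 Same isolated guinea pig tissue contraction set-up: 90 min equilibration, isometric force, increasing peptide concentrations with three washes at 5–15-min intervals, 100 nM carbachol control.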

[3] = biological target: Gastrin/cholecystokinin type B receptor (Cavia porcellus); assay: In vitro smooth muscle contraction activity in guinea pig stomach consisting of CCK/gastrin receptor subtype
Cavia porcellus [4] = species on record: Cavia porcellus; assay: Relative Potency(RP %) (EC50) was calculated by using smooth muscle contraction assay in guinea pig gallbladder with relative to Ac[Nle28,31]CCK(26-33)(EC50); format: functional, Muscle tissue; procedure, shortened: as §1
Cavia porcellus [5] = species on record: Cavia porcellus; assay: Relative Potency(RP %) (EC50) was calculated by using smooth muscle contraction assay in guinea pig ileum with relative to Ac[Nle28,31]CCK(26-33)(EC50); format: functional; procedure, shortened: as §1
[6] = biological target: Cholecystokinin receptor (Cavia porcellus); assay: In vitro smooth muscle contraction activity in guinea pig ileum consists of two or three CCK receptor subtypes

## CCCC[C@H](NC(=O)[C@H](Cc1ccc(OS(=O)(=O)O)cc1)NC(=O)[C@H](CC(=O)O)NC(C)=O)C(=O)NCC(=O)N[C@@H](Cc1c[nH]c2ccccc12)C(=O)N[C@@H](CCCC)C(=O)N(C)[C@@H](CC(=O)O)C(=O)N[C@@H](Cc1ccccc1)C(N)=O
[1]
  EC50: 2 nM

## CCCC[C@H](NC(=O)[C@H](Cc1ccc(OS(=O)(=O)O)cc1)NC(=O)[C@H](CC(=O)O)NC(C)=O)C(=O)NCC(=O)N[C@@H](Cc1c[nH]c2ccccc12)C(=O)N[C@@H](CCCC)C(=O)N[C@@H](CC(=O)O)C(=O)N(C)[C@@H](Cc1ccccc1)C(N)=O
[1]
  EC50: 3 nM

## CCCC[C@H](NC(=O)[C@H](Cc1ccc(OS(=O)(=O)O)cc1)NC(=O)[C@H](CC(=O)O)NC(C)=O)C(=O)NCC(=O)N[C@@H](Cc1c[nH]c2ccccc12)C(=O)N(C)[C@@H](CCCC)C(=O)N[C@@H](CC(=O)O)C(=O)N[C@@H](Cc1ccccc1)C(N)=O
Cavia porcellus [2]
  Relative Potency: 10
[3]
  EC50: 140 nM
Cavia porcellus [4]
  Relative Potency: 6
Cavia porcellus [5]
  Relative Potency: 4
[6]
  EC50: 37 nM
[1]
  EC50: 20 nM

## CCCC[C@H](NC(=O)[C@H](Cc1ccc(OS(=O)(=O)O)cc1)NC(=O)[C@H](CC(=O)O)NC(C)=O)C(=O)NCC(=O)N(C)[C@@H](Cc1c[nH]c2ccccc12)C(=O)N[C@@H](CCCC)C(=O)N[C@@H](CC(=O)O)C(=O)N[C@@H](Cc1ccccc1)C(N)=O
[1]
  EC50: 53 nM

## CCCC[C@H](NC(=O)[C@H](Cc1c[nH]c2ccccc12)NC(=O)CN(C)C(=O)[C@H](CCCC)NC(=O)[C@H](Cc1ccc(OS(=O)(=O)O)cc1)NC(=O)[C@H](CC(=O)O)NC(C)=O)C(=O)N[C@@H](CC(=O)O)C(=O)N[C@@H](Cc1ccccc1)C(N)=O
[1]
  EC50: 0.1 nM

## CCCC[C@H](NC(=O)[C@H](Cc1ccc(OS(=O)(=O)O)cc1)NC(=O)[C@H](CC(=O)O)NC(C)=O)C(=O)NCC(=O)N[C@@H](Cc1c[nH]c2ccccc12)C(=O)N[C@@H](CCCC)C(=O)N[C@@H](CC(=O)O)C(=O)N[C@@H](Cc1ccccc1)C(N)=O
[1]
  EC50: 1.2 nM

## CCCC[C@H](NC(=O)[C@H](Cc1c[nH]c2ccccc12)NC(=O)CNC(=O)[C@H](CCCC)NC(=O)[C@H](Cc1ccc(OS(=O)(=O)O)cc1)N(C)C(=O)[C@H](CC(=O)O)NC(C)=O)C(=O)N[C@@H](CC(=O)O)C(=O)N[C@@H](Cc1ccccc1)C(N)=O
[1]
  EC50: 1.4 nM

## CCCC[C@H](NC(=O)[C@H](Cc1c[nH]c2ccccc12)NC(=O)[C@@H]1CCCN1C(=O)[C@H](CCCC)NC(=O)[C@H](Cc1ccc(OS(=O)(=O)O)cc1)NC(=O)[C@H](CC(=O)O)NC(C)=O)C(=O)N[C@@H](CC(=O)O)C(=O)N[C@@H](Cc1ccccc1)C(N)=O (Ac-D[sY][Nle]PW[Nle]DF-NH2)
Cavia porcellus [2]
  Relative Potency: 25
[3]
  EC50: 54 nM
Cavia porcellus [4]
  Relative Potency: 2
Cavia porcellus [5]
  Relative Potency: 1.3
[6]
  EC50: 104 nM
[1]
  EC50: 60 nM
